Test results from article PMC3082000 (Bioorganic & medicinal chemistry letters, 2010).
One block for each compound: values may come before it.

What was measured:
[1] = system: M2-M5; assay: counter-screening against M2-M5; assay type: cell-based; details: read-out: M2-M5 EC50; selectivity counter-screen
[2] = biological target: T1, M1 (Rattus norvegicus, UniProt P08482); details: cited from earlier work
T1 sequence (P08482 1-460): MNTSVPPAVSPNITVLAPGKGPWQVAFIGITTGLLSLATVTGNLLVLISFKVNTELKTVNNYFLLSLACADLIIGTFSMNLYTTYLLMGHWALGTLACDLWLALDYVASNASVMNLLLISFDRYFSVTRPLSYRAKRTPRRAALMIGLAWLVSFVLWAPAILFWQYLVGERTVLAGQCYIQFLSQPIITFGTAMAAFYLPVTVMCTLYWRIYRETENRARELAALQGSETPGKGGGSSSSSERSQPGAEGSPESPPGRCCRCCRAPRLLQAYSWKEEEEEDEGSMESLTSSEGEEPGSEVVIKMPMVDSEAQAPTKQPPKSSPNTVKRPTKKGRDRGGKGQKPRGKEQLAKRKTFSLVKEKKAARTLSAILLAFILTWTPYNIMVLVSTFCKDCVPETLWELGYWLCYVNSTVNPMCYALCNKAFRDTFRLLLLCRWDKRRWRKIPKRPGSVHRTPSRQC

[3] = cited from earlier work
[4] = biological target: T1, M1; assay: real-time cell-based calcium-mobilization assay, M1 PAM
[5] = solubility; assay type: physicochemical
[6] = system: M1-M5; assay: Lead Profile screen at Ricerca, orthosteric binding
[7] = system: biogenic amines (D2, H-HT2B, etc…); assay: Lead Profile screen at Ricerca, radioligand binding
[8] = system: TREx293-hM1 cells; assay: APP processing: M1-stimulated APPsα release, Western blot; assay type: cell-based, human; details: for APPsα release, in combination with low dose CCh: 2 μM with 100 nM CCh
How it was run: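 Stable human M1-overexpressing TREx293 cells, plated 2 days before use, were pretreated 15 min with 2 μM test compound or DMSO. Carbachol (100 nM or 10 μM) was then added, and medium was conditioned 1 h at 37°C. Endogenous APPsα in conditioned medium was detected by Western blot.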

Structure (SMILES): Cc1cc(NC(=O)CS(=O)(=O)c2cn(Cc3cccc(-c4cn[nH]c4)c3)c3cc(F)cc(F)c23)no1 [15e]
EC50 [1]: > 30 µM

Structure (SMILES): Cn1cc(-c2ccc(CN3C(=O)C(=O)c4ccccc43)c(F)c2)cn1 [compound 3]
efficacy (% ACh Max) [2]: 60 % ACh Max | brainAUC/plasmaAUC [3]: ~0.1

Structure (SMILES): Cc1cc(NC(=O)CS(=O)(=O)c2cn(Cc3ccccc3Cl)c3ccccc23)no1 [compound 7]
EC50 [1]: > 30 µM

More lines, main results first:

M1 EC50 ([4]; average of at least three independent determinations): inactive
Structure (SMILES): CCC(C)n1cc(-c2cccc(Cn3cc(S(=O)(=O)CC(=O)Nc4cc(C)on4)c4ccccc43)c2)cn1 (stereo not drawn) [14c]

solubility [5]: poor
Structure (SMILES): Cc1cc(NC(=O)CS(=O)(=O)c2cn(Cc3cccc(Br)c3)c3ccccc23)no1 [13g]

orthosteric binding at M1-M5 [6]: no orthosteric binding | selectivity versus the biogenic amines [7]: selective | improvement in potency ([4]; relative to the non-fluorinated bromine analog): ~3 fold
Structure (SMILES): Cc1cc(NC(=O)CS(=O)(=O)c2cn(Cc3cc(Br)ccc3F)c3ccccc23)no1 [15j, 2-((1-(5-bromo-2-fluorobenzyl)-1H-indol-3-yl)sulfonyl)-N-(5-methylisoxazol-3-yl)acetamide]
EC50 [1]: > 30 µM | APPsα release, in combination with low dose CCh ([8]; TREx293-hM1 cells, listed as ML169): potentiates the CCh-mediated non-amyloidogenic APPsα release to the same degree as 10 μM CCh | APPsα release, in combination with low dose CCh ([8]; TREx293-hM1 cells, listed as VU04505652): potentiates the CCh-mediated non-amyloidogenic APPsα release | APPsα release, compound alone ([8]; 2 μM, TREx293-hM1 cells): no effect

soluble APP (APPsα) ([8]; 100 nM): modest increase | soluble APP (APPsα) ([8]; 10 μM): significant increase
Structure (SMILES): C[N+](C)(C)CCOC(N)=O [carbachol, reference compound]
